Published values collected from several papers.
Compare with care: the assays were run in different laboratories.
Target: Mitogen-activated protein kinase kinase kinase 11 (MAP3K11, Homo sapiens, UniProt Q16584)

COc1ncccc1-c1cnn2ccc(N3CCN(C(=O)OC(C)C)CC3)nc12  remaining binding (binding; competition with immobilised ligand; 1 µM): 76%
N#CC1(c2ccccn2)CCN(Cc2cc(C(=O)O)c(=O)n3ccccc23)CC1  remaining binding (cell-free assay; competition with immobilised ligand; 1 µM): 100%
Cn1cc(-c2cccc(N3CCc4c(sc5c4CC(C)(C)C5)C3=O)c2CO)cc(Nc2ccncn2)c1=O  inhibition (enzyme activity; inhibitor; 1 µM): -4%
Nc1ncc(-c2nc(N3CCOCC3)nc(N3CCOCC3)n2)c(C(F)F)n1  remaining binding (binding; competition with immobilised ligand; 10 µM): 47%
Cc1nn(C)cc1-c1nc2c(N3CCN(Cc4ccc(Cl)cc4)CC3)c(Cl)cnc2[nH]1  remaining binding (binding; competition with immobilised ligand; 1 µM): 9.8%
CC(C)(C)c1cc(C=C(C#N)C#N)cc(Br)c1O  remaining activity (enzyme activity; inhibitor; 0.5 µM): 97.4%
Cn1cncc1[C@](O)(COc1ccc(C#N)cc1-c1ccc(OC(F)(F)F)cc1)c1ccc(C#N)cc1  remaining binding (cell-free assay; competition with immobilised ligand; 1 µM): 86%
O=c1[nH]c2ccccc2n1C1CCN(Cc2ccc(-c3[nH]c4cc5ncnc5cc4nc3-c3ccccc3)cc2)CC1  remaining signal (cell-free assay; 0.5 µM): 94.6%
Cn1cc(-c2cc(F)cc(N3CCn4c(cc5c4CCCC5)C3=O)c2CO)cc(Nc2ccc(N3CCN(C4COC4)CC3)cn2)c1=O  inhibition (enzyme activity; inhibitor; 0.1 µM): 0%
